# Activity calls are given as the source filed them. The rule behind the calls is not given here.
# Tests used:
# A2780 [1] = assay: Cell cycle arrest in human A2780 cells assessed as accumulation at G2/M phase at 3 uM after 24 hrs by FACS analysis; assay type: functional
# Procedure, shortened: (§1)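 A2780 cells (ECACC) seeded at 25000 cells/cm² in RPMI 1640, pH 7.4, with 10% FBS, 2 mM L-glutamine and penicillin–streptomycin, at 37 °C in 5% CO₂. After 24 h, treated for 24 h at 1 and 3 µM. Floating and trypsinised adherent cells pooled, PBS-washed, and DNA content analysed by flow cytometry.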
# A2780 [2] = assay: Inhibition of cellular DNA synthesis in human A2780 cells assessed as BrdU incorporation into nuclear DNA at 1 uM after 24 hrs by Hoechst 33342 staining-based microscopic analysis; assay type: functional; parameters: scale not given: the % may be the effect or the level left
# Procedure, shortened: (§2)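 A2780 human ovarian adenocarcinoma cells were seeded at 25000 cells/cm² in RPMI 1640 pH 7.4 with 10% FBS, 2 mM L-glutamine and penicillin–streptomycin. They were kept at 37 °C in 5% CO₂. After 24 h they were exposed to compound for 24 h. Floating and adherent cells were harvested with trypsin/EDTA, washed in PBS, and split for flow cytometry, immunoblot and BrdU incorporation.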
# BXPC-3 [3] = assay: Antitumor activity against human BxPC3 cells xenografted in BALB/c nu/nu mouse assessed as inhibition of tumor growth at 20 mg/kg, iv QD for 10 consecutive days measured every 3 days post last dose; assay type: functional
# Procedure, shortened: (§3)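 Human tumor xenografts (A2780 ovarian, HCT-116 colon, BX-PC3 pancreatic) in mice. Compound dissolved in 5% dextrose and given iv once daily for 10 consecutive days; A2780 curves show dosing from day 8. Doses were 10, 20 and 30 mg/kg for A2780, and 10 and 20 mg/kg for HCT-116 and BX-PC3. Controls received vehicle. Tumor growth inhibition taken at end of treatment; body weight tracked.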
# DU-145 = assay: Antiproliferative activity against human DU145 cells after 72 hrs by SRB assay; assay type: functional, cell-based; conditions: DU-145, 72 h
# Mus musculus = assay: Inhibition of CDK in human A2780 cells xenografted in iv dosed BALB/c nu/nu mouse assessed as reduction of hyperphosphorylated form of retinoblastoma protein at 30 mg/kg, iv for 5 days by immunohistochemistry; assay type: functional, organism-based; parameters: dose 30 mg/kg
# Procedure, shortened: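 Mice bearing A2780 xenografts given 30 mg/kg iv for 5 days; vehicle controls. Tumors analysed by immunohistochemistry for BrdU and phospho-pRb positive cells. For BrdU, sections were denatured and pretreated with 4 N HCl and proteinase K, then stained with the Dako ARK kit and counterstained with hematoxylin. Automated quantitative image analysis done by two observers.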
# A2780 [4] = assay: Cell cycle arrest in human A2780 cells assessed as accumulation at S phase at 3 uM after 24 hrs by FACS analysis; assay type: functional; procedure, shortened: as §1
# A2780 [5] = assay: Cell cycle arrest in human A2780 cells assessed as accumulation at G0/G1 phase at 3 uM after 24 hrs by FACS analysis; assay type: functional; procedure, shortened: as §1
# MCF7 = assay: Antiproliferative activity against human MCF7 cells after 72 hrs by SRB assay; assay type: functional, cell-based; conditions: MCF7, 72 h
# A2780 [6] = assay: Cell cycle arrest in human A2780 cells assessed as accumulation at sub-G1 phase at 3 uM after 24 hrs by FACS analysis; assay type: functional; procedure, shortened: as §1
# A2780 [7] = assay: Antitumor activity against human A2780 cells xenografted in iv dosed BALB/c nu/nu mouse assessed as inhibition of tumor growth administered QD for 10 consecutive days measured every 3 days post last dose; assay type: functional, organism-based; procedure, shortened: as §3
# [8] = molecular target: T1, Cyclin-dependent kinase (Homo sapiens) (UniProt P06493+P11802+P24941+Q00535+Q00534+P50613+Q00526+Q00536+Q07002+P49336+Q00537+P21127+Q96Q40+Q9BWU1+O94921+P50750+Q15131+Q14004+Q8IZL9+Q9NYV4); assay: Inhibition of CDK in human A2780 cells assessed as accumulation of hypophosphorylated form of retinoblastoma protein at 1 uM by immunohistochemistry; assay type: cell-based
# HCT-116 [9] = assay: Antitumor activity against human HCT116 cells xenografted in iv dosed BALB/c nu/nu mouse assessed as inhibition of tumor growth administered QD for 10 consecutive days measured every 3 days post last dose; assay type: functional, organism-based; procedure, shortened: as §3
# HCT-116 [10] = assay: Antiproliferative activity against human HCT116 cells after 72 hrs by SRB assay; assay type: functional, cell-based; conditions: HCT-116, 72 h
# A2780 [11] = assay: Antitumor activity against human A2780 cells xenografted in iv dosed BALB/c nu/nu mouse assessed as reduction of BrdU incorporation into cellular DNA at 30 mg/kg, iv for 5 days by immunohistochemistry
# COLO 205 = assay: Antiproliferative activity against human COLO205 cells after 72 hrs by SRB assay; assay type: functional, cell-based; conditions: COLO 205, 72 h
# [12] = Antiproliferative activity against human C-433 cells after 72 hrs by SRB assay; assay type: functional, cell-based; conditions: C-433, 72 h
# A2780 [13] = assay: Cell cycle arrest in human A2780 cells assessed as accumulation at G2/M phase at 1 uM after 24 hrs by FACS analysis; assay type: functional; procedure, shortened: as §1
# A2780 [14] = assay: Antiproliferative activity against human A2780 cells after 72 hrs by CellTiter-Glo luminescence assay; conditions: A2780, 72 h
# [15] = molecular target: T1, Cyclin-dependent kinase (Homo sapiens); assay: Inhibition of CDK in human A2780 cells assessed as accumulation of hypophosphorylated form of retinoblastoma protein at 3 uM by immunohistochemistry; assay type: cell-based
# A-375 = assay: Antiproliferative activity against human A375 cells after 72 hrs by SRB assay; assay type: functional, cell-based; conditions: A-375, 72 h
# [16] = Inhibition of SULU1 by scintillation proximity assay
# [17] = Inhibition of STK2 by scintillation proximity assay
# [18] = Inhibition of PDGFR by scintillation proximity assay
# A2780 [19] = assay: Antitumor activity against human A2780 cells xenografted in BALB/c nu/nu mouse assessed as inhibition of tumor growth at 30 mg/kg, iv QD for 10 consecutive days measured every 3 days post last dose; assay type: functional; procedure, shortened: as §3
# [20] = molecular target: T1, Cyclin-dependent kinase (Homo sapiens); assay: Inhibition of CDK in human A2780 cells assessed as reduction of hyperphosphorylated form of retinoblastoma protein at 1 uM by immunohistochemistry; assay type: cell-based
# HCT-116 [21] = assay: Antitumor activity against human HCT116 cells xenografted in BALB/c nu/nu mouse assessed as inhibition of tumor growth at 20 mg/kg, iv QD for 10 consecutive days measured every 3 days post last dose; assay type: functional; conditions: HCT-116, read-out: INH; procedure, shortened: as §3
# A2780 [22] = assay: Cell cycle arrest in human A2780 cells assessed as accumulation at G0/G1 phase at 1 uM after 24 hrs by FACS analysis; assay type: functional; procedure, shortened: as §1
# [23] = Inhibition of NIM by scintillation proximity assay
# A2780 [24] = assay: Cell cycle arrest in human A2780 cells assessed as accumulation at S phase at 1 uM after 24 hrs by FACS analysis; assay type: functional; procedure, shortened: as §1
# PC-3 = assay: Antiproliferative activity against human PC3 cells after 72 hrs by SRB assay; assay type: functional, cell-based; conditions: PC-3, 72 h
# A2780 [25] = assay: Inhibition of cellular DNA synthesis in human A2780 cells assessed as BrdU incorporation into nuclear DNA at 3 uM after 24 hrs by Hoechst 33342 staining-based microscopic analysis; assay type: functional; parameters: scale not given: the % may be the effect or the level left; procedure, shortened: as §2
# [26] = molecular target: T1, Cyclin-dependent kinase (Homo sapiens); assay: Inhibition of CDK in human A2780 cells assessed as reduction of hyperphosphorylated form of retinoblastoma protein at 3 uM by immunohistochemistry; assay type: cell-based
# BXPC-3 [27] = assay: Antiproliferative activity against human BxPC3 cells after 72 hrs by SRB assay; assay type: functional, cell-based; conditions: BXPC-3, 72 h
# [28] = Inhibition of CK2 by scintillation proximity assay
compound,measurement,setting,value
CC(C)CC(=O)Nc1n[nH]c2c1CN(C(=O)C1CCN(C)CC1)C2(C)C [PHA-793887],Activity,A2780 [1],263%
same,Activity,A2780 [2],-85%
same,inhibition in vivo at 20 mg/kg,BXPC-3 [3],84%
same,IC50,DU-145,303 nM
same,Activity,Mus musculus,Active
same,Activity,A2780 [4],-48%
same,Activity,A2780 [5],-11%
same,IC50,MCF7,1280 nM
same,Activity,A2780 [6],26.2%
same,Activity,A2780 [7],Dose-dependent effect
same,Activity,[8],Active
same,Activity,HCT-116 [9],Dose-dependent effect
same,IC50,HCT-116 [10],163 nM
same,Activity,A2780 [11],Active
same,IC50,COLO 205,188 nM
same,IC50,[12],285 nM
same,Activity,A2780 [13],62%
same,IC50,A2780 [14],90 nM
same,Activity,[15],Active
same,IC50,A-375,396 nM
same,IC50,[16],> 10000 nM
same,IC50,[17],> 10000 nM
same,IC50,[18],> 10000 nM
same,inhibition in vivo at 30 mg/kg,A2780 [19],76%
same,Activity,[20],Active
same,inhibition in vivo at 20 mg/kg,HCT-116 [21],81%
same,Activity,A2780 [22],25%
same,IC50,[23],> 10000 nM
same,Activity,A2780 [24],-76%
same,IC50,PC-3,601 nM
same,Activity,A2780 [25],-100%
same,Activity,[26],Active
same,IC50,BXPC-3 [27],3440 nM
same,IC50,[28],> 10000 nM

# Source: ChEMBL document CHEMBL1157586 (Bioorg Med Chem, 2010)
